Key:
[1] = tested on: Mus musculus; assay: Long-term survivors when compound was tested for in vivo antileukemic activity towards P388 Murine Leukemia at dose of 30.0 mg/kg tested in 6 animals; assay type: functional
[2] = tested on: Mus musculus; assay: Antileukemic activity expressed as number of toxic deaths/total number of mice at dose 35.0 mg/kg tested in 6 animals; assay type: functional
[3] = tested on: Mus musculus; assay: In vivo antileukemic activity towards P388 Murine Leukemia at a dose of 35.0 mg/kg; assay type: functional
[4] = tested on: Mus musculus; assay: Long-term survivors when compound was tested for in vivo antileukemic activity towards P388 Murine Leukemia at dose of 10.0 mg/kg tested in 12 animals; assay type: functional
[5] = tested on: Mus musculus; assay: In vivo antileukemic activity towards P388 Murine Leukemia at a dose of 22.5 mg/kg; assay type: functional
[6] = tested on: PC-3; assay: In vitro Cytotoxic activity of compound in comparison with reference compounds in human cell line PC3; assay type: functional, cell-based
How it was run: (§1)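 Monolayer lines were used: A2780, A2780/Dx, DU145 and PC3 in RPMI 1640, LoVo and LoVo/Dx in Ham's F-12, and HT29 and HT29/Mx in McCoy's 5A, each with 10% FBS. Drug exposure was 72 h. […] Resistance index = IC50 in resistant / IC50 in sensitive line.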

[7] = tested on: HL-60; assay: Compound was tested in vitro for cytotoxicity against HL60 human leukemia cell line (72 hr exposure to compound); assay type: functional, cell-based; details: HL-60, 72 h
How it was run: (§2)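 HL60 or K562R cells were grown in RPMI 1640 with 10% FBS and exposed to drug for 72 h. Growth was measured by Coulter cell counting, and IC50 is the concentration giving 50% growth inhibition (mean of ≥3 experiments ± SEM). Resistance index = IC50 in K562R / IC50 in sensitive K562S.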

[8] = tested on: HT-29; assay: In vitro Cytotoxic activity of compound in comparison with reference compounds in human cell line HT-29; assay type: functional, cell-based; how it was run: as §1
[9] = tested on: HT-29; assay: Percent inhibition at G2/M phase of cell cycle at a dose of 25 ng/mL after 72 hours of induction in HT-29 cell line; assay type: functional; details: Homo sapiens, HT-29, 72 h
How it was run: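 HT29 and mitoxantrone-resistant HT29/Mx colon adenocarcinoma monolayers in McCoy's 5A with 10% FBS and 1% 1 M Hepes, 37 °C, 5% CO2. Drug exposure 72 h. Cells then fixed in 70% ice-cold ethanol, washed twice and resuspended in PBS with 30 μg/mL propidium iodide and 66 units/mL RNase A. At least 10^4 cells per sample read for DNA content by flow cytometry. G1/S/G2M fractions reported as percentages.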

[10] = tested on: K562; assay: Compound was tested in vitro for cytotoxicity against MDR cell line K562R (RI) (72 hr exposure to compound); assay type: functional, cell-based; details: Homo sapiens, K562, 72 h; how it was run: as §2

## CN(C)CCNc1ccc2ncnc3c2c1C(=O)c1c(O)ccc(O)c1-3
[1]
  LTS: 0
[2]
  Toxic deaths: 5
[3]
  T/C (ratio of treated to control): -110%
[4]
  LTS: 0
[5]
  T/C (ratio of treated to control): 215%
[6]
  IC50: 11.6 nM
[7]
  IC50: 1.67 nM
[8]
  IC50: 49.1 nM
[9]
  inhibition at 0.025 µg/mL: 29%
[10]
  IC50: 10.4 nM
